Measurements from ChEMBL document CHEMBL1795318, “Development of tetrahydroisoquinoline-based hydroxamic acid derivatives: potent histone deacetylase inhibitors with marked in vitro and in vivo antitumor activities” (J Med Chem, 2011).
The source made the active and inactive calls. The calls are words filed in the database; no cut-off is given here.

Tests used:
[1] = tested on: A549; experiment: Cytotoxicity against human A549 cells after 48 hrs by MTT assay; format: functional, cell-based; conditions: A549, 48 h
Procedure, shortened: (§1)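 Cells kept in RPMI1640 with 10% FBS, 37 °C, 5% CO₂; seeded day before dosing, grown ≥4 h, treated with a concentration series for 48 h. MTT 0.5% solution added, 4 h further; formazan dissolved in DMSO 15 min, absorbance at 570 nm. Mean of three experiments.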

[2] = tested on: MDA-MB-231; experiment: Cytotoxicity against human MDA-MB-231 cells after 48 hrs by MTT assay; format: functional, cell-based; conditions: MDA-MB-231, 48 h
[3] = tested on: HeLa; experiment: Cytotoxicity against human HeLa cells after 48 hrs by MTT assay; format: functional, cell-based
[4] = tested on: K562; experiment: Cytotoxicity against human K562 cells after 48 hrs by MTT assay; format: functional, cell-based; conditions: K562, 48 h
[5] = tested on: NB-4; experiment: Cytotoxicity against human NB4 cells after 48 hrs by MTT assay; format: functional, cell-based; conditions: NB-4, 48 h
[6] = tested on: HL-60; experiment: Cytotoxicity against human HL60 cells after 48 hrs by MTT assay; format: functional, cell-based; conditions: HL-60, 48 h
[7] = Cytotoxicity against human ES2 cells after 48 hrs by MTT assay; format: functional, cell-based; conditions: ES-2, 48 h
[8] = Cytotoxicity against human fibroblasts after 48 hrs by MTT assay; format: cell-based; conditions: fibroblast; procedure, shortened: as §1
[9] = tested on: MDA-MB-231; experiment: Antitumor activity against human MDA-MB-231 cells xenografted in athymic nude mouse assessed as tumor growth inhibition at 90 mg/kg, ip qd for 21 days; format: functional; conditions: route intraperitoneal
[10] = tested on: Mus musculus; experiment: Toxicity in human MDA-MB-231 cells xenografted athymic nude mouse assessed as change in body weight at 90 mg/kg, ip qd for 21 days; format: organism-based; parameters: dose 90 mg/kg, route intraperitoneal; conditions: in vivo, 504 h
[11] = tested on: Mus musculus; experiment: Toxicity in human MDA-MB-231 cells xenografted athymic nude mouse assessed as signs of toxicity at 90 mg/kg, ip qd for 21 days; format: organism-based; parameters: dose 90 mg/kg, route intraperitoneal; conditions: in vivo, 504 h
[12] = tested on: MDA-MB-231; experiment: Antitumor activity against human MDA-MB-231 cells xenografted in athymic nude mouse assessed as tumor growth delay at 90 mg/kg, ip qd for 21 days; format: functional, organism-based; parameters: dose 90 mg/kg
[13] = molecular target: Histone deacetylase; experiment: Inhibition of HDAC in human HeLa cell nuclear extract after 30 mins by fluorescence microplate reader; format: protein assay
[14] = molecular target: T1, Protein deacetylase HDAC6 (Homo sapiens, UniProt Q9UBN7); experiment: Inhibition of HDAC6 in human HeLa cell nuclear extract after 30 mins by fluorescence microplate reader
T1 sequence (Q9UBN7 whole entry): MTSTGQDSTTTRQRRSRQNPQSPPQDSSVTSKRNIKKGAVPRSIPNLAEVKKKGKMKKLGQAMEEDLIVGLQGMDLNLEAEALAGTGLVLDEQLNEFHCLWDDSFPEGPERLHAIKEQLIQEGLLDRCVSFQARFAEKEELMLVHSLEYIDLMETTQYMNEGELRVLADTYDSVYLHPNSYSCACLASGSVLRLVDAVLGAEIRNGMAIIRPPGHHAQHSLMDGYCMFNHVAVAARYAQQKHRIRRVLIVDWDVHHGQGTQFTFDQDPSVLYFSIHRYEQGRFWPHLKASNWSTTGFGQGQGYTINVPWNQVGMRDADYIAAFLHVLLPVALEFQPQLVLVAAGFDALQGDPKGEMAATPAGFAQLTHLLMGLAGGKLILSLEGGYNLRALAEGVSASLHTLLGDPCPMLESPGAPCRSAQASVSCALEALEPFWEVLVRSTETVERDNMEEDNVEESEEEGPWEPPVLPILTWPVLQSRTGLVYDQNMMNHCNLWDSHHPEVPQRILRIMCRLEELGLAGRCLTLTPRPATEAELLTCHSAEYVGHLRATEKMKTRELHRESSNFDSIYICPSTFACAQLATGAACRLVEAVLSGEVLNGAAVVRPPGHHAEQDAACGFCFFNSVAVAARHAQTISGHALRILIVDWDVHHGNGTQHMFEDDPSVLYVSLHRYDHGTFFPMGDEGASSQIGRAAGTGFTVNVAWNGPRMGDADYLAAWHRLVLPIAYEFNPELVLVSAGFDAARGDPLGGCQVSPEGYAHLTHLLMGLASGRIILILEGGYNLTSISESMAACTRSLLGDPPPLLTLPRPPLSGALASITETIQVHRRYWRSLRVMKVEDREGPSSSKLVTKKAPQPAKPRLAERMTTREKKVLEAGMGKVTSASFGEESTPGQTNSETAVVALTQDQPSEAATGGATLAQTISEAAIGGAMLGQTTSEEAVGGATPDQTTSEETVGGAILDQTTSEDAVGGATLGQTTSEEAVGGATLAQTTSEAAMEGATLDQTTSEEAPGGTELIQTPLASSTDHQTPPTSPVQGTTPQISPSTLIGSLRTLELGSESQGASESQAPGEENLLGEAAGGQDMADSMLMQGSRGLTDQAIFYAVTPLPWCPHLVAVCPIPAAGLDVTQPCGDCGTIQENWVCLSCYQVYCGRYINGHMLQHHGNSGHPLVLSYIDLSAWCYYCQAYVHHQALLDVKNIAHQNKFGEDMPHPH

[15] = tested on: MDA-MB-231; experiment: Cell cycle arrest in human MDA-MB-231 cells assessed as accumulation at G1 phase at 0.5 uM after 48 hrs by flow cytometry analysis; format: functional, cell-based
[16] = tested on: MDA-MB-231; experiment: Cell cycle arrest in human MDA-MB-231 cells assessed as accumulation at G2 phase at 2 to 5 uM after 48 hrs by flow cytometry analysis; format: functional, cell-based
[17] = molecular target: T2, Histone deacetylase 8 (Homo sapiens, UniProt Q9BY41); experiment: Inhibition of HDAC8 after 30 mins by fluorescence microplate reader
T2 sequence (Q9BY41 whole entry): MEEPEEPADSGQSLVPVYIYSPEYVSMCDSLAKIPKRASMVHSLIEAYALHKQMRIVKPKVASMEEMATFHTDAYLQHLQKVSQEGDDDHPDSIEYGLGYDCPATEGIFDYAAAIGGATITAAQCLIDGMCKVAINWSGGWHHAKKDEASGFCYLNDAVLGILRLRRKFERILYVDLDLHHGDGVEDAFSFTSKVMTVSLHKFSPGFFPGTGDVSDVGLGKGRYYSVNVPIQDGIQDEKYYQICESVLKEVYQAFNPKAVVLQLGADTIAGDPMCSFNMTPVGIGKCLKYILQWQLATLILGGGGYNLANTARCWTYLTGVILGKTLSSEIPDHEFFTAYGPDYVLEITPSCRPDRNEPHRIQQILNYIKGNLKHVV
Procedure, shortened: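 HDAC8 mixed with compound at various concentrations, fluorogenic substrate added, 37 °C for 30 min; stopped with developer containing trypsin and TSA. Fluorescence read after 20 min (ex 390/em 460 nm); inhibition relative to control wells, IC50 by regression of concentration/inhibition data; mean ± SD of at least three determinations.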

CC[C@H](C)[C@H](NC(=O)OC(C)(C)C)C(=O)N1Cc2cc(OCC(=O)NO)ccc2C[C@H]1C(=O)Nc1ccc(OC)cc1
IC50 [1]: 940 nM | IC50 [2]: 790 nM | IC50 [3]: 37100 nM | IC50 [4]: 1470 nM | IC50 [5]: 1500 nM | IC50 [6]: 47600 nM | IC50 [7]: 5000 nM | Activity [8]: Toxic | T/C [9]: 63% | Activity [10]: Non-toxic | Activity [11]: Non-toxic | Activity [12]: Active | IC50 [13]: 58 nM | IC50 [14]: 47 nM | Activity [15]: Active | Activity [16]: Active | IC50 [17]: 139 nM

O=C(CCCCCCC(=O)Nc1ccccc1)NO [VORINOSTAT]
IC50 [1]: 740 nM | Activity [10]: Non-toxic | Activity [11]: Non-toxic | Activity [12]: Active
